# Publication PMC6468299 (Nucleic Acids Research, 2019)
# Key:
# DNA polymerase β (Pol-β) = DNA polymerase β (Pol-β) (Homo sapiens, UniProt P06746); assay: DNA polymerase inhibition assay, Pol-β; type: biochemical; details: 1 h, 3H-dTTP incorporation
# Method in brief: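 Reactions contained 25 μM each dATP/dCTP/dGTP, 25 nM TTP plus 1 μCi ³H-TTP, 160 nM template/primer, and serially diluted test nucleotide (0–200 μM). Incubation was 1 h at 37°C. DNA was TCA-precipitated, washed and counted; inhibition was taken from reduced incorporation. ddNTPs served as positive control.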
# Pol-γ (exo- mutant) = target: T1, Pol-γ (exo- mutant) (Homo sapiens, UniProt P54098, D198A/E200A); assay: Non-obligate chain termination assay; type: biochemical; details: for chain elongation with analog in excess over dTTP: analog 1 μM at 10-fold (FIAU-TP also 100-fold) excess over dTTP; for chain elongation with analog substituted for dTTP: analog 1 μM, no dTTP; for effect on chain elongation in the presence of native dTTP: dTTP 1 μM, analog at 0.01, 0.1 or 1 μM, 37°C, 10 min
# T1 sequence (P54098 26-1239 D198A/E200A limits assumed): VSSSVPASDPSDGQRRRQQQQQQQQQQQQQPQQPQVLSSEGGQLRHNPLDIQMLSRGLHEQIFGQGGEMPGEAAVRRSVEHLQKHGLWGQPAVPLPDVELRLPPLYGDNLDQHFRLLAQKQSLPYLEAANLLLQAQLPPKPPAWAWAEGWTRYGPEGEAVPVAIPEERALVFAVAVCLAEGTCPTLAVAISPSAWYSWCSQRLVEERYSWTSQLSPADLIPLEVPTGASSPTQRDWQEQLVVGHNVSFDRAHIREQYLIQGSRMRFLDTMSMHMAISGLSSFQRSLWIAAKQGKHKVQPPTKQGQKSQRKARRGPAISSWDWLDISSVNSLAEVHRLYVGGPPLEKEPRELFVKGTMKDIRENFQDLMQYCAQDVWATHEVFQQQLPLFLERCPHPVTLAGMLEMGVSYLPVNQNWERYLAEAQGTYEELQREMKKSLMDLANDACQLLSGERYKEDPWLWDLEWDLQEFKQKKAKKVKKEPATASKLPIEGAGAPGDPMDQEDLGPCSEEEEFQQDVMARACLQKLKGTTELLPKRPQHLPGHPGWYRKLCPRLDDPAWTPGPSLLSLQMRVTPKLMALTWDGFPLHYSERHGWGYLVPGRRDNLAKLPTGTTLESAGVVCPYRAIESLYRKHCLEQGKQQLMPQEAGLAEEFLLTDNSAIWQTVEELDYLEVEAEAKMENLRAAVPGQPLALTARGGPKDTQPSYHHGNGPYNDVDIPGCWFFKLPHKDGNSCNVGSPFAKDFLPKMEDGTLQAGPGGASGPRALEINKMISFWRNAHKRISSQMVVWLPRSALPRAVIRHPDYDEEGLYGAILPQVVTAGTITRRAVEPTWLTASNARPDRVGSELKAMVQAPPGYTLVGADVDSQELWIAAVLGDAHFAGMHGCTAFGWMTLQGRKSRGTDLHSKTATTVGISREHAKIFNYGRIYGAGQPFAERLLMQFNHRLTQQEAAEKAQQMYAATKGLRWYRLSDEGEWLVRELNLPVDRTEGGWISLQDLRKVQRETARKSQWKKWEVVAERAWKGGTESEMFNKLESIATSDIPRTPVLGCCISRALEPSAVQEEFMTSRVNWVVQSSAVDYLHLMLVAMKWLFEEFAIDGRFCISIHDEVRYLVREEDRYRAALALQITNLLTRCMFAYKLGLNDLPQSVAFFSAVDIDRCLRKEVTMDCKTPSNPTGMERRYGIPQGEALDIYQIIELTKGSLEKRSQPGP
# Method in brief: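 A 23-mer DNA primer was 5′-end labelled with γ-³²P ATP and annealed to a 50-mer template. Extension required reading through nine consecutive template adenosines. Reactions used 10 units exonuclease-deficient human Pol-γ, with test analogue (0.01–1 μM) alone or with dTTP, plus native dATP/dCTP/dGTP, for 10 min at 37°C. Samples were stopped with loading dye, heated 100°C 5 min, run on 12% urea PAGE and phosphorimaged.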
Compound,IC50 (DNA polymerase β (Pol-β)) [µM],IC90 (DNA polymerase β (Pol-β)) [µM],chain elongation with analog in excess over dTTP (Pol-γ (exo- mutant)),chain elongation with analog substituted for dTTP (Pol-γ (exo- mutant)),effect on chain elongation in the presence of native dTTP (Pol-γ (exo- mutant))
Nc1ncnc2c1ncn2[C@@H]1O[C@H](COP(=O)(O)OP(=O)(O)OP(=O)(O)O)[C@@H](O)[C@H]1F [2′-F-ATP],175,> 200,,,
Nc1ccn([C@@H]2O[C@H](COP(=O)(O)OP(=O)(O)OP(=O)(O)O)[C@@H](O)[C@H]2F)c(=O)n1 [2′-F-CTP],> 200,> 200,,,
Nc1nc2c(ncn2[C@@H]2O[C@H](COP(=O)(O)OP(=O)(O)OP(=O)(O)O)[C@@H](O)[C@H]2F)c(=O)[nH]1 [2′-F-GTP],> 200,> 200,,,
O=c1ccn([C@@H]2O[C@H](COP(=O)(O)OP(=O)(O)OP(=O)(O)O)[C@@H](O)[C@H]2F)c(=O)[nH]1 [2′-F-UTP],91.6,> 200,the presence of dTTP reduced the elongation defect,weak smear of elongated species with very little full-length product,essentially no impact on chain elongation
"O=c1[nH]c(=O)n([C@@H]2O[C@H](COP(=O)(O)OP(=O)(O)OP(=O)(O)O)[C@@H](O)[C@@H]2F)cc1I [FIAU-TP, fialuridine triphosphate, reference compound]",0.37,5.56,continued to strongly impair elongation,restricted elongation products to 31 nucleotides in length,caused a reduction in full-length product and an increase in shorter products at the highest concentration
